Measured values as given in ChEMBL document CHEMBL1144531, “Novel selective inhibitors of neutral endopeptidase for the treatment of female sexual arousal disorder” (Bioorg Med Chem, 2007).
pIC50: −log10 of the molar value.

Columns and labels:
[1] = Distribution coefficient, log D in n-octanol and phosphate buffer at pH 7.4; assay type: physicochemical
[2] = Metabolic stability in human liver microsomes at 1 uM; assay type: ADME, Microsome
In short: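 Human liver microsomes, 1 µM compound with 0.5 µM CYP. Reported as first-order compound disappearance half-life.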

Homo sapiens = species on record: Homo sapiens; assay: Protein binding in human plasma at 1 ug/ml by equilibrium dialysis; conditions: read-out: PPB (converted)
[3] = Inhibition of dog kidney cortex NEP at pH 7; design: species or system Canis lupus familiaris
[4] = biological target: T1, Endothelin-converting enzyme 1 (Homo sapiens) (UniProt P42892); assay: Inhibition of human ECE1
T1 sequence (whole entry): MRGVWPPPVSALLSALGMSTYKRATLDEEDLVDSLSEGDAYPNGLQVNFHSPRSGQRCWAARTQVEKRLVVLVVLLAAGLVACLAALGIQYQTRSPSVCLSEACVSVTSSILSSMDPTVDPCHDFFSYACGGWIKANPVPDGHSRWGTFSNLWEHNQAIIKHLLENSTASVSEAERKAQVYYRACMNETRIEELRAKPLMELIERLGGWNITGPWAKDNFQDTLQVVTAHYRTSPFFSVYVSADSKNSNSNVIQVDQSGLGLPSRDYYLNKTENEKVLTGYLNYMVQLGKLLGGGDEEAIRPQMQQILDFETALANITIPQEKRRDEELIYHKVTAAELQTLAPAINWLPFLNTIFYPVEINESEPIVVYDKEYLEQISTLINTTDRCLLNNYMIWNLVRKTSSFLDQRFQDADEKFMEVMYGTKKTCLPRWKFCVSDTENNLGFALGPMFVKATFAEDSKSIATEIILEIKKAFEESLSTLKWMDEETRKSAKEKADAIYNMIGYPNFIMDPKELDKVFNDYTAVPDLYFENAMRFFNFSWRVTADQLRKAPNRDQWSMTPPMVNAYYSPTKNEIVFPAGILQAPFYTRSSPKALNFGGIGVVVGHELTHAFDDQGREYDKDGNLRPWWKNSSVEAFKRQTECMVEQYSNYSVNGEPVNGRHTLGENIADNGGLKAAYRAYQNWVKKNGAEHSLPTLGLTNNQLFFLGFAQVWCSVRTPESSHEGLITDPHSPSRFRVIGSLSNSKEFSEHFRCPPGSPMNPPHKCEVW
In short: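 Human ECE-1, run like the ACE assay (50 mM Tris-Cl pH 7.4, 300 mM NaCl, EDTA stop), with Big ET-1 as substrate. IC50 from dilution series.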

[5] = Permeability from apical to basolateral side of the Caco-2 cell membrane at pH 7.4; assay type: ADME, cell-based; conditions: human, Caco-2, pH 7.4
In short: (§1)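 Caco-2 monolayers; apparent permeability (Papp) measured with pH 7.4 in both apical and basolateral chambers.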

Sus scrofa = species on record: Sus scrofa; assay: Inhibition of pig ACE
In short: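 Porcine ACE; same format as the NEP assay. Substrate o-aminobenzoyl-Gly-Gly-p-nitro-Phe-Pro-OH, 10 µM final, in 50 mM Tris-Cl pH 7.4 (37 °C) with 300 mM NaCl. Stopped with 2 mM EDTA; fluorescence read-out. IC50 from dilution series.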

[6] = Inhibition of dog kidney cortex NEP at pH 7.4; design: species or system Canis lupus familiaris
[7] = Clearance in rat at 1 mg/kg, iv and 1 mg/kg, po; assay type: ADME, organism-based; conditions: in vivo
In short: (§2)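 Male CD rats, jugular vein cannulated under general anaesthesia; dosed 1 mg/kg iv (tail vein) and po (gavage). Serial 0.2 ml blood samples taken from the cannula into heparin, centrifuged to plasma, stabilised with 0.01 parts 85% phosphoric acid, frozen. Plasma levels measured by LC–MS–MS after C18 solid-phase extraction, with internal standard.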

[8] = Permeability from basolateral to apical side of the Caco-2 cell membrane at pH 7.4; assay type: ADME, cell-based; conditions: human, Caco-2, pH 7.4; in short: as §1
Neprilysin [9] = biological target: T2, Neprilysin (Rattus norvegicus, UniProt P07861); assay: Inhibition of rat NEP
T2 sequence (P07861 whole entry): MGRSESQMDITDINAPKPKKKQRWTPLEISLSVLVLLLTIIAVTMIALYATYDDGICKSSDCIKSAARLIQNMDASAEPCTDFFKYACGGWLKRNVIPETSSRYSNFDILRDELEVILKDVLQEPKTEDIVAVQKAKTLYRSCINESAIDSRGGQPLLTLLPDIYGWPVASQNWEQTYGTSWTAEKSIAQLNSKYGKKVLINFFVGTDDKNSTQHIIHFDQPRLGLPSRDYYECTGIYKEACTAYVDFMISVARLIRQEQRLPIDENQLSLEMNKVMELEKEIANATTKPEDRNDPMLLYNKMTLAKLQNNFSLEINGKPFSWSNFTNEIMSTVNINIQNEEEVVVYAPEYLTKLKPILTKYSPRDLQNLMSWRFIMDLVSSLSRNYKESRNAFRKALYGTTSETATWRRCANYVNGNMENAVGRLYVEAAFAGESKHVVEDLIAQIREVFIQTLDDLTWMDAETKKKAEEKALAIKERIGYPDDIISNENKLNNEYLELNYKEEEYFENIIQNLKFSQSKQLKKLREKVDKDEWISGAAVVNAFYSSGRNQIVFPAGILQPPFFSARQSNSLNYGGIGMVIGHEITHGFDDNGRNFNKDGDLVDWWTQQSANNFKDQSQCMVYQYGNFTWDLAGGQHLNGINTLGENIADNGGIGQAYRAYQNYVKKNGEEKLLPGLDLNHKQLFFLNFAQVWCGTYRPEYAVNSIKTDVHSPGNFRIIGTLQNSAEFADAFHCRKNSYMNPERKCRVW
In short: (§3)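 Fluorogenic assay with Abz-D-Arg-Arg-Leu-EDDnp as substrate (solution at 50 µM before mixing). Inhibitor is pre-mixed with substrate, and enzyme is added, diluted so that conversion stays at or below ~10% in 1 h. Incubation runs 1 h at 37 °C with shaking in Tris–Cl, then is stopped with phosphoramidon. Read-out is Ex320/Em420. Each IC50 uses a 10-point half-log series in duplicate.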

[10] = Oral bioavailability in rat at 1 mg/kg, iv and 1 mg/kg, po; assay type: ADME, organism-based; conditions: in vivo; in short: as §2
[11] = Fraction unbound ligand in rat at 1 mg/kg, iv and 1 mg/kg, po; assay type: ADME, organism-based; conditions: in vivo
In short: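 Fraction unbound in rat plasma measured at 1 µg/ml by equilibrium dialysis against isotonic Krebs–Ringer bicarbonate buffer, pH 7.4.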

[12] = Half life in rat at 1 mg/kg, iv and 1 mg/kg, po; assay type: ADME, organism-based; conditions: in vivo; in short: as §2
[13] = Volume of distribution in rat at 1 mg/kg, iv and 1 mg/kg, po; assay type: ADME, organism-based; conditions: in vivo, read-out: Vdss; in short: as §2
Neprilysin [14] = biological target: T3, Neprilysin (Oryctolagus cuniculus, UniProt P08049); assay: Inhibition of rabbit NEP; in short: as §3
T3 sequence (P08049 whole entry): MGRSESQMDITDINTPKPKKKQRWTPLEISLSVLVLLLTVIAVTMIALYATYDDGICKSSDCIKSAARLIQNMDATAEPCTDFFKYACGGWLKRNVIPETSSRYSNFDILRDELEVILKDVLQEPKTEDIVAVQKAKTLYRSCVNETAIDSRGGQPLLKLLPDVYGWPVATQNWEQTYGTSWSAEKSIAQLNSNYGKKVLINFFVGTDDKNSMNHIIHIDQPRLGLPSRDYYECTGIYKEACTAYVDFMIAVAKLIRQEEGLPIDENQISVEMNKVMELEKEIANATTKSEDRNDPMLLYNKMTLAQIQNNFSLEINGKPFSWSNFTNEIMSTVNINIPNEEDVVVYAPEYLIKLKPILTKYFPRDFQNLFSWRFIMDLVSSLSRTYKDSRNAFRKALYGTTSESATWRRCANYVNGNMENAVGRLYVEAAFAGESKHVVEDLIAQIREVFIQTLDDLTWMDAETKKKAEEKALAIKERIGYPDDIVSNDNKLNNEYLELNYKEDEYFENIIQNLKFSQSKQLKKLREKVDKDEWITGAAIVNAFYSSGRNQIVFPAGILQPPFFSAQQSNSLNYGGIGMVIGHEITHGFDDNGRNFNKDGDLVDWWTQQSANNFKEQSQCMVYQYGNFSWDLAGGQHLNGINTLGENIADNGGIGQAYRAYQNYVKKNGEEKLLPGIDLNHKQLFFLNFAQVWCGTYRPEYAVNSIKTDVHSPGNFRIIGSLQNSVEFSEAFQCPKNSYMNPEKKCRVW

Structure (SMILES) | pIC50 [3] | Activity (Sus scrofa) | other results
COCC[C@H](CC1(C(=O)N[C@@H]2C[C@H]2c2ccc(OC)cc2)CCCC1)C(=O)O | 8.10 | > 3 µM | logD [1]: 0.3; half-life at 1 µM [2]: > 2 h; fraction unbound at 1 ug/ml (Homo sapiens): 0.032; Activity [4]: > 3 µM; Papp A→B [5]: 7 ×10⁻⁶ cm/s; pIC50 [6]: 8.24
CCCC(CC1(C(=O)Nc2nnc(CC)s2)CCCC1)C(=O)O (stereo not given) | 7.22 | > 3 µM | 
COCCC(CC1(C(=O)N[C@@H]2C[C@H]2c2ccc(OC)cc2)CCCC1)C(=O)O (relative stereo) | 8.10 | > 3 µM | 
COCCC(CC1(C(=O)NCCc2ccc(OC)cc2)CCCC1)C(=O)O (stereo not given) | 6.43 | > 3 µM | 
COCC[C@H](CC1(C(=O)NCCCc2ccc(Cl)cc2)CCCC1)C(=O)O | 9.05 | > 3 µM | logD [1]: 1; clearance [7]: 3.5 mL/min/kg; Papp B→A [8]: 14 ×10⁻⁶ cm/s; half-life at 1 µM [2]: > 2 h; pIC50 (Neprilysin [9]): 9.22; Activity [4]: > 3 µM; Papp A→B [5]: 12 ×10⁻⁶ cm/s; bioavailability [10]: 70%; fraction unbound [11]: 0.083; pIC50 [6]: 8.42; half-life [12]: 1.9 h; Vd [13]: 0.6 L/kg; pIC50 (Neprilysin [14]): 9.10
CCCCc1ccnc(NC(=O)C2(CC(CCOC)C(=O)O)CCCC2)c1 (stereo not given) | 7.77 | > 3 µM | 
COCCC(CC1(C(=O)NC(C)Cc2ccccc2)CCCC1)C(=O)O (stereo not given) | 6.37 | > 3 µM | 
CCCCCCCNC(=O)C1(CC(CCOC)C(=O)O)CCCC1 (stereo not given) | 8.10 | > 3 µM | 
COCCC(CC1(C(=O)Nc2nnc(Cc3ccccc3)s2)CCCC1)C(=O)O (stereo not given) | 8.30 | > 3 µM | 
CCCC(CC1(C(=O)N[C@H]2C[C@@H]2c2ccccc2)CCCC1)C(=O)O (relative stereo) | 6.80 | > 3 µM | 
COCCC(CC1(C(=O)NCCc2ccccc2)CCCC1)C(=O)O (stereo not given) | 6.30 | > 3 µM | 
COCCC(CC1(C(=O)NC2(CO)Cc3ccccc3C2)CCCC1)C(=O)O (stereo not given) | 7.96 | > 3 µM | 
COCC(CC1(C(=O)N[C@H]2C[C@@H]2c2ccccc2)CCCC1)C(=O)O (relative stereo) | 7.19 | > 3 µM | 
